Laboratory results as given in ChEMBL document CHEMBL4725280, “Structural studies of triazole inhibitors with promising inhibitor effects against antibiotic resistance metallo-β-lactamases” (Bioorg Med Chem, 2020).
In brackets after ≈: the same amount, converted by molar mass. Activity calls are given as the source filed them. The rule behind the calls is not given here.

Columns and labels:
GIM-1 protein = GIM-1 protein (Pseudomonas aeruginosa, UniProt Q704V1); experiment: Inhibition of beta lactamase GIM-1 in Pseudomonas aeruginosa in presence of nitrocefin as reporter substrate measured after 5 mins by microplate spectrophotometry analysis
Chain of GIM-1 protein (Q704V1 whole entry): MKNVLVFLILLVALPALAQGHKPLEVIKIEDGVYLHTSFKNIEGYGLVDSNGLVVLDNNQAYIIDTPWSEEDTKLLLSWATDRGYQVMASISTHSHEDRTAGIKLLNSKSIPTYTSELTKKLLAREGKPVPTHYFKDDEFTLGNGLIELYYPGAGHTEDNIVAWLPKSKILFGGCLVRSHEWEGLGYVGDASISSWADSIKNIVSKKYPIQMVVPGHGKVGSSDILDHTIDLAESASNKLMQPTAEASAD
How it was run: (§1)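 Purified recombinant enzyme (1 nM GIM-1 or NDM-1) in 50 mM HEPES pH 7.2, 100 µM ZnCl2, 400 µg/ml BSA, preincubated with inhibitor at 16 concentrations (0–250 µM) for 5 min at 25 °C. Reporter substrate added at 100 µM: nitrocefin for GIM-1 (A482), imipenem for NDM-1 (A300). Triplicates; IC50 from initial velocities by log[inhibitor]–response fit.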

[1] = Inhibition of beta lactamase NDM1 in Klebsiella pneumoniae in presence of imipenem as reporter substrate measured after 5 mins by microplate spectrophotometry analysis; how it was run: as §1
Beta-lactamase VIM-2 = Beta-lactamase VIM-2 (Pseudomonas aeruginosa, UniProt Q9K2N0); experiment: Inhibition of beta lactamase VIM-2 in Pseudomonas aeruginosa 3015473 in presence of nitrocefin as reporter substrate measured after 5 mins by microplate spectrophotometry analysis
How it was run: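 Purified VIM-2 at 1 nM in 50 mM HEPES pH 7.2 with 100 µM ZnCl2 and 400 µg/ml BSA, preincubated with inhibitor (sixteen concentrations, 0–250 µM) for 5 min at 25 °C. Then 100 µM nitrocefin was added and absorbance was followed at 482 nm. Points were run in triplicate, and IC50 was taken from initial velocities by log[inhibitor]–response fitting.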

Klebsiella pneumoniae = experiment: (§2) Inhibition of Klebsiella pneumonia beta lactamase NDM1 transfected in negative Escherichia coli SNO3 cells assessed as substrate hydrolysis using nitrocefin as substrate at 250 uM incubated for 20 mins measured every 1 mins for 3 hrs by cell-based microplate spectrophotometry analysis relative to control
How it was run: (§3)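 E. coli SNO3 (β-lactamase-negative) carrying pET26b(+) with blaVIM-2, blaGIM-1 or blaNDM-1; overnight culture adjusted to OD600 1 in LB, inhibitor 250 µM final, IPTG 0.8 mM final, 37 °C 20 min with shaking to induce. Nitrocefin added (1.6 mM final, in 50 mM HEPES pH 7.2, 100 µM ZnCl2), A482 read each minute for 3 h; duplicates.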

[2] = biological target: Beta-lactamase VIM-2 (Pseudomonas aeruginosa) (UniProt Q9K2N0); experiment: as §2, with “Pseudomonas aeruginosa 3015473” for “Klebsiella pneumonia”, “VIM-2” for “NDM1”; how it was run: as §3
[3] = biological target: GIM-1 protein (Pseudomonas aeruginosa) (UniProt Q704V1); experiment: as §2, with “Pseudomonas aeruginosa” for “Klebsiella pneumonia”, “GIM-1” for “NDM1”; how it was run: as §3
Chain of GIM-1 protein (Pseudomonas aeruginosa) (Q704V1 as listed by the source): as the sequence (Q704V1 whole entry) above

[4] = biological target: Metallo-beta-lactamase type 2 (Klebsiella pneumoniae) (UniProt C7C422); experiment: Synergistic Inhibition of beta lactamase NDM1 in Klebsiella pneumoniae K66-45 assessed colony formation by visual inspection in presence of 125 microM N-((4-((cyclohexylamino)methyl)-1H-1,2,3-triazol-5-yl)methyl)-4-iodobenzenesulfonamide incubated for 20 hrs by two-fold dilution method
Chain of Metallo-beta-lactamase type 2 (Klebsiella pneumoniae) (C7C422 whole entry): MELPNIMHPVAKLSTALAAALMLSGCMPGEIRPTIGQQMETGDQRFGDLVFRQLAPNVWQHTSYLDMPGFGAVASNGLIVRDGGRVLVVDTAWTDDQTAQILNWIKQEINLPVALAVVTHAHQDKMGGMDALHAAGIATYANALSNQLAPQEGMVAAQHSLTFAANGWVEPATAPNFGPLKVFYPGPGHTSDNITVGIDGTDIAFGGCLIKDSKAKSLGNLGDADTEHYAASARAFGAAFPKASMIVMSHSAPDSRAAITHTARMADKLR
How it was run: (§4)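 Broth microdilution in Mueller Hinton broth against clinical isolates (P. aeruginosa VIM-2, K. pneumoniae NDM-1, E. coli VIM-29). Meropenem 2-fold series 256–0.0625 µg/mL, with inhibitor at 50 or 125 µM final; 5% DMSO control. Inoculum from 0.5 McFarland suspension in 0.85% NaCl diluted in MH broth, CFU checked on MH agar. 37 °C for 20 h; MIC read visually.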

[5] = biological target: Metallo-beta-lactamase type 2 (Klebsiella pneumoniae) (UniProt C7C422); experiment: Synergistic Inhibition of beta lactamase NDM1 in Klebsiella pneumoniae K66-45 assessed colony formation by visual inspection in presence of 50 microM (5-((4-iodophenylsulfonamido)methyl)-1H-1,2,3-triazol-4-yl)methyl acetate incubated for 20 hrs by two-fold dilution method; how it was run: as §4
Escherichia coli [6] = experiment: Inhibition of beta lactamase VIM-29 in Escherichia coli 50639799 assessed colony formation by visual inspection incubated for 20 hrs by two-fold dilution method; how it was run: as §4
Escherichia coli [7] = experiment: Synergistic Inhibition of beta lactamase VIM-29 in Escherichia coli 50639799 assessed colony formation by visual inspection in presence of 50 microM (5-((4-iodophenylsulfonamido)methyl)-1H-1,2,3-triazol-4-yl)methyl acetate incubated for 20 hrs by two-fold dilution method; how it was run: as §4
[8] = biological target: Metallo-beta-lactamase type 2 (Klebsiella pneumoniae) (UniProt C7C422); experiment: Inhibition of beta lactamase NDM1 in Klebsiella pneumoniae K66-45 assessed colony formation by visual inspection incubated for 20 hrs by two-fold dilution method; how it was run: as §4
[9] = biological target: Beta-lactamase VIM-2 (Pseudomonas aeruginosa) (UniProt Q9K2N0); experiment: Synergistic Inhibition of beta lactamase VIM-2 in Pseudomonas aeruginosa K34-7 assessed colony formation by visual inspection in presence of 50 microM 2,5-Dichloro-N-((4-((cyclohexylamino)methyl)-1H-1,2,3-triazol-5-yl)methyl)benzenesulfonamide incubated for 20 hrs by two-fold dilution method; how it was run: as §4
[10] = biological target: Beta-lactamase VIM-2 (Pseudomonas aeruginosa) (UniProt Q9K2N0); experiment: Synergistic Inhibition of beta lactamase VIM-2 in Pseudomonas aeruginosa K34-7 assessed colony formation by visual inspection in presence of 125 microM N-((4-((adamantylamino)methyl)-1H-1,2,3-triazol-5-yl)methyl)-4-iodobenzenesulfonamide incubated for 20 hrs by two-fold dilution method; how it was run: as §4
[11] = biological target: Metallo-beta-lactamase type 2 (Klebsiella pneumoniae) (UniProt C7C422); experiment: Synergistic Inhibition of beta lactamase NDM1 in Klebsiella pneumoniae K66-45 assessed colony formation by visual inspection in presence of 125 microM N-((4-((adamantylamino)methyl)-1H-1,2,3-triazol-5-yl)methyl)-4-iodobenzenesulfonamide incubated for 20 hrs by two-fold dilution method; how it was run: as §4
[12] = biological target: Beta-lactamase VIM-2 (Pseudomonas aeruginosa) (UniProt Q9K2N0); experiment: Inhibition of beta lactamase VIM-2 in Pseudomonas aeruginosa K34-7 assessed colony formation by visual inspection incubated for 20 hrs by two-fold dilution method; how it was run: as §4
[13] = biological target: Metallo-beta-lactamase type 2 (Klebsiella pneumoniae) (UniProt C7C422); experiment: Synergistic Inhibition of beta lactamase NDM1 in Klebsiella pneumoniae K66-45 assessed colony formation by visual inspection in presence of 50 microM 2,5-Dichloro-N-((4-((cyclohexylamino)methyl)-1H-1,2,3-triazol-5-yl)methyl)benzenesulfonamide incubated for 20 hrs by two-fold dilution method; how it was run: as §4
[14] = biological target: Beta-lactamase VIM-2 (Pseudomonas aeruginosa) (UniProt Q9K2N0); experiment: Synergistic Inhibition of beta lactamase VIM-2 in Pseudomonas aeruginosa K34-7 assessed colony formation by visual inspection in presence of 50 microM (5-((4-iodophenylsulfonamido)methyl)-1H-1,2,3-triazol-4-yl)methyl acetate incubated for 20 hrs by two-fold dilution method; how it was run: as §4
Escherichia coli [15] = experiment: Synergistic Inhibition of beta lactamase VIM-29 in Escherichia coli 50639799 assessed colony formation by visual inspection in presence of 50 microM 2,5-Dichloro-N-((4-((cyclohexylamino)methyl)-1H-1,2,3-triazol-5-yl)methyl)benzenesulfonamide incubated for 20 hrs by two-fold dilution method; how it was run: as §4
[16] = biological target: Beta-lactamase VIM-2 (Pseudomonas aeruginosa) (UniProt Q9K2N0); experiment: Synergistic Inhibition of beta lactamase VIM-2 in Pseudomonas aeruginosa K34-7 assessed colony formation by visual inspection in presence of 125 microM N-((4-((cyclohexylamino)methyl)-1H-1,2,3-triazol-5-yl)methyl)-4-iodobenzenesulfonamide incubated for 20 hrs by two-fold dilution method; how it was run: as §4

| Structure (SMILES) | IC50 (GIM-1 protein; read-out: IC50) [µM] | IC50 ([1]; read-out: IC50) [µM] | IC50 (Beta-lactamase VIM-2; read-out: IC50) [µM] | inhibition (Klebsiella pneumoniae) | inhibition [2] | inhibition [3] | other results |
| --- | --- | --- | --- | --- | --- | --- | --- |
| CC(=O)OCc1nn[nH]c1CNS(=O)(=O)c1ccc(I)cc1 | 48 | 231 | 23 |  |  |  |  |
| O=S(=O)(NCc1[nH]nnc1CNC1CCCCC1)c1cc(Cl)ccc1Cl |  | 98 | 0.23 | inactive | 94% | 7% | IC50 (GIM-1 protein): Not Active |
| O=S(=O)(NCc1[nH]nnc1CNCc1ccccc1)c1ccc(I)cc1 |  |  |  |  |  |  | IC50 (Beta-lactamase VIM-2): Nd(Insoluble) |
| C[C@@H](O)[C@H]1C(=O)N2C(C(=O)O)=C(S[C@@H]3CN[C@H](C(=O)N(C)C)C3)[C@H](C)[C@H]12 |  |  |  |  |  |  | MIC [4]: 64 µg/mL; MIC [5]: 64 µg/mL; MIC (Escherichia coli [6]): 16 µg/mL (≈ 41.7 µM); MIC (Escherichia coli [7]): 1 µg/mL; MIC [8]: 32 µg/mL (≈ 83.4 µM); MIC [9]: 8 µg/mL; MIC [10]: 16 µg/mL; MIC [11]: 32 µg/mL; MIC [12]: 64 µg/mL (≈ 167 µM); MIC [13]: 32 µg/mL; MIC [14]: 1 µg/mL; MIC (Escherichia coli [15]): 16 µg/mL; MIC [16]: 8 µg/mL |
| O=S(=O)(NCc1[nH]nnc1CNC(c1ccccc1)(c1ccccc1)c1ccccc1)c1ccc(I)cc1 | 353 | 81 | > 250 | inactive | 19% | 3% |  |
| NCc1nn[nH]c1CNS(=O)(=O)c1ccccc1 |  |  | 23 | inactive | 29% | inactive | IC50 (GIM-1 protein): Not Active; IC50 [1]: Not Active |
| Cc1ccc(S(=O)(=O)NCc2[nH]nnc2CNC23CC4CC(CC(C4)C2)C3)cc1 | 83 |  | 2.3 | inactive | 84% | inactive |  |
| O=S(=O)(NCc1[nH]nnc1CNC12CC3CC(CC(C3)C1)C2)c1ccc(I)cc1 | 18 |  | 0.16 | 17% | 96% | 22% |  |
| COCc1nn[nH]c1CNS(=O)(=O)c1ccc(I)cc1 | 169 |  | 15 | inactive | 51% | 11% | IC50 [1]: Not Active |
| O=S(=O)(NCc1[nH]nnc1CNC12CC3CC(CC(C3)C1)C2)c1cc(Cl)ccc1Cl |  |  | 0.12 | inactive | inactive | 21% | IC50 (GIM-1 protein): Nd(Insoluble) |
| CC(C)OCc1nn[nH]c1CNS(=O)(=O)c1ccc(I)cc1 | 193 |  | 0.53 | inactive | 85% | 11% | IC50 [1]: Not Active |
| COc1ccc(CSCc2nn[nH]c2CNS(=O)(=O)c2ccc(I)cc2)cc1 | 227 |  | 21 | 34% | 45% | 33% |  |
| Cc1ccc(S(=O)(=O)NCc2[nH]nnc2COC(C)(C)C)cc1 | 128 | 142 | 7.2 | inactive | 60% | 4.5% |  |
| O=S(=O)(NCc1[nH]nnc1CNC1CCCCC1)c1ccc(I)cc1 | 69 | 148 | 0.067 | inactive | 95% | 3% |  |
| Cc1ccc(S(=O)(=O)NCc2[nH]nnc2CNC2CCCCC2)cc1 |  | 144 | 1.5 | inactive | 82% | 2.3% | IC50 (GIM-1 protein): Not Active |
